≈ marks a conversion by molar mass, not a printed value.
Key:
Acetyl-CoA carboxylase 2 = Acetyl-CoA carboxylase 2 (Homo sapiens, UniProt O00763); assay: Inhibition of recombinant human ACC2 using acetyl coA as substrate incubated for 1 hr by transcreener fluorescence polarization assay
Summary of the method: (§1)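 Recombinant human enzyme, Transcreener assay run per an earlier protocol. IC50 is the geometric mean of at least three replicates, also given as pIC50 ± SD.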

[1] = Apparent permeability in MCDKII-LE cells at 2 uM incubated for 30 mins; assay type: ADME, cell-based, Canis lupus familiaris, MDCKII-LE; details: dog, MDCK
Summary of the method: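 MDCK-LE (low-efflux) cell monolayers with a 30 min pre-incubation. Read-out is apparent passive permeability (Papp, 10^-6 cm/s).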

[2] = Octanol-water partition coefficient, logD of compound at pH 7.4 at 0.5 to 2 mg incubated for 1 hr by HPLC based shake-flask method; assay type: physicochemical; details: dose 0.5-2 mg
Summary of the method: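 Shake-flask octanol/water partition at pH 7.4.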

[3] = Apparent volume of distribution at steady state in Wistar-Hannover rat plasma at 1 mg/kg, iv and measured up to 24 hrs by LC/MS-MS analysis; assay type: ADME, organism-based; details: read-out: Vdss(app)
Summary of the method: (§2)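 Male Wistar-Hannover rats (240–350 g) with jugular vein cannulas, dosed 1 mg/kg IV (2 mL/kg) or PO. IV vehicle was 10% DMSO/90% of 20% sulfobutylether-β-cyclodextrin in water, or 10% DMSO/30% PEG400/60% water. Plasma was analysed by LC-MS/MS. Parameters come from plasma concentration–time data, n = 2: Cmax observed directly, AUC0-24 by the linear trapezoidal rule, CL = IV dose/AUC, Vss = dose/(AUC × elimination rate constant).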

[4] = Half life in Wistar-Hannover rat plasma at 1 mg/kg, iv and measured up to 24 hrs by LC/MS-MS analysis; assay type: ADME, organism-based; summary of the method: as §2
[5] = AUC (0 to 24 hrs) in Wistar-Hannover rat plasma at 1 mg/kg, iv and measured up to 24 hrs by LC/MS-MS analysis; assay type: ADME, organism-based; design: route intravenous, dose 1 mg/kg, time <=24
Summary of the method: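 Male Wistar-Hannover rats (240–350 g) with jugular vein cannulas were given 1 mg/kg IV at 2 mL/kg. Vehicle, depending on compound, was 10% DMSO/90% of 20% sulfobutylether-β-cyclodextrin in water or 10% DMSO/30% PEG400/60% water. AUC0–24 came from plasma concentration–time data by the linear trapezoidal rule, averaged for n = 2. Lower detection limit was 1 ng/mL.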

OATP1B3 [6] = molecular target: T1, OATP1B3 (Homo sapiens, UniProt Q9NPD5); assay: Substrate activity at human OATP1B3 stably expressed in HEK293 cells assessed as ratio of total to passive cellular uptake at 1 uM incubated for 5 mins by LC/MS-MS analysis; assay type: ADME, cell-based; details: HEK293 cells stably expressing human OATP1B3
T1 sequence (Q9NPD5 whole entry): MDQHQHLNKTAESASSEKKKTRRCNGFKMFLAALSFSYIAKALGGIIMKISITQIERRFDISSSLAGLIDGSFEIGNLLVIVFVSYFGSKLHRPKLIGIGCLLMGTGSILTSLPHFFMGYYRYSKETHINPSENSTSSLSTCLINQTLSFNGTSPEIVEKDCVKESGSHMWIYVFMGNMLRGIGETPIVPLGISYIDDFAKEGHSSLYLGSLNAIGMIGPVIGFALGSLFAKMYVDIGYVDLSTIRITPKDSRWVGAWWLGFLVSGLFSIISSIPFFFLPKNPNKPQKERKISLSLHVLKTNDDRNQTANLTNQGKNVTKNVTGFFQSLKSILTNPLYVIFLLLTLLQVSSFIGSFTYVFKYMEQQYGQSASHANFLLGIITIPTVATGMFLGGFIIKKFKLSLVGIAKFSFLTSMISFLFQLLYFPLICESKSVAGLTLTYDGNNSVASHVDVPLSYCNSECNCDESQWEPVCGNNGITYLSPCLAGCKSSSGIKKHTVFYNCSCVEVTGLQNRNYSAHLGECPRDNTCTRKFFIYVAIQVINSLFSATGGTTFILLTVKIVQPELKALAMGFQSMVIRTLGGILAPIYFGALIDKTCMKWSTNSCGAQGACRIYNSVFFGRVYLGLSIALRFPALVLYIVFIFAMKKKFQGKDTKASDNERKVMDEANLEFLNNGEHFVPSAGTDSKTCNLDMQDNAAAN
Summary of the method: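 Transfected versus parental HEK293 cells exposed at 1 µM for 5 min at 37 °C. Ratio is total (transfected) over passive (parental) uptake; >2 denotes substrate.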

[7] = Clearance in Wistar-Hannover rat plasma at 1 mg/kg, iv and measured up to 24 hrs by LC/MS-MS analysis; assay type: ADME, organism-based; summary of the method: as §2
[8] = Metabolic intrinsic clearance in human hepatocytes assessed per million cells incubated for 2 hrs; assay type: ADME, cell-based, Hepatocyte; details: read-out: CLH
Summary of the method: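 Cryopreserved human hepatocytes incubated for 2 h. In vitro half-lives scaled to intrinsic clearance, expressed per 10^6 cells.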

Rattus norvegicus = species on record: Rattus norvegicus; assay: Fraction unbound in rat plasma by equilibrium dialysis method
Acetyl-CoA carboxylase 1 = Acetyl-CoA carboxylase 1 (Homo sapiens, UniProt Q13085); assay: Inhibition of recombinant human ACC1 using acetyl coA as substrate incubated for 1 hr by transcreener fluorescence polarization assay; summary of the method: as §1
[9] = Fraction unbound in rat liver by equilibrium dialysis method
[10] = Genotoxicity in Salmonella typhimurium TA1537 by Ames test; assay type: toxicity; details: salmonella enterica subsp. enterica serovar typhimurium
Summary of the method: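 Ames test in Salmonella strains TA98, TA100, TA1535 and TA1537, run with and without aroclor-induced rat liver S9 plus NADPH.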

[11] = Fraction unbound in monkey liver by equilibrium dialysis method; assay type: ADME, tissue-based, Macaca mulatta; details: rhesus monkey
Summary of the method: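 Fraction unbound in plasma and liver tissue was determined by equilibrium dialysis.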

[12] = molecular target: Solute carrier organic anion transporter family member 1B1 (Homo sapiens, UniProt Q9Y6L6); assay: Inhibition of human OATP1B1 expressed in HEK293 cells n presence of rosuvastatin; assay type: cell-based
Chain of Solute carrier organic anion transporter family member 1B1 (Q9Y6L6 whole entry): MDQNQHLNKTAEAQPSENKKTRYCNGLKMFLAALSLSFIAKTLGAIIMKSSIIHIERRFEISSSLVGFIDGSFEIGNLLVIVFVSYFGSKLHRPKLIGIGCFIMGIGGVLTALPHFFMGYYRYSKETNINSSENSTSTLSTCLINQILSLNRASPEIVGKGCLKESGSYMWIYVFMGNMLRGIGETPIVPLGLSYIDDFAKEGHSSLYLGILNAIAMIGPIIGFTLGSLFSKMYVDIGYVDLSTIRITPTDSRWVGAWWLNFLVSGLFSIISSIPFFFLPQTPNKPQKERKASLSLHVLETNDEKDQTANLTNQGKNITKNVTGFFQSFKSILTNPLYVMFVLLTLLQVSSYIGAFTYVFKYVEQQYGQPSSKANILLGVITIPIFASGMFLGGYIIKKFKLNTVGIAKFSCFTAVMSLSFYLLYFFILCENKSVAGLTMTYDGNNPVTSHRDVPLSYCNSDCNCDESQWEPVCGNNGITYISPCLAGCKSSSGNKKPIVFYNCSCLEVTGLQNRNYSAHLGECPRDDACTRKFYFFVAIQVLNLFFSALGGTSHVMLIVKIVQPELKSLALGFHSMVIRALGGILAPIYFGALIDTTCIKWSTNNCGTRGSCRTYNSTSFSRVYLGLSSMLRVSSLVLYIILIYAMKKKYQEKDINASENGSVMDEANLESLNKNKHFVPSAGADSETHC

Cytochrome P450 2C8 = Cytochrome P450 2C8 (Homo sapiens, UniProt P10632); assay: inhibition of CYP2C8 in human liver microsomes; assay type: ADME
Chain of Cytochrome P450 2C8 (P10632 whole entry): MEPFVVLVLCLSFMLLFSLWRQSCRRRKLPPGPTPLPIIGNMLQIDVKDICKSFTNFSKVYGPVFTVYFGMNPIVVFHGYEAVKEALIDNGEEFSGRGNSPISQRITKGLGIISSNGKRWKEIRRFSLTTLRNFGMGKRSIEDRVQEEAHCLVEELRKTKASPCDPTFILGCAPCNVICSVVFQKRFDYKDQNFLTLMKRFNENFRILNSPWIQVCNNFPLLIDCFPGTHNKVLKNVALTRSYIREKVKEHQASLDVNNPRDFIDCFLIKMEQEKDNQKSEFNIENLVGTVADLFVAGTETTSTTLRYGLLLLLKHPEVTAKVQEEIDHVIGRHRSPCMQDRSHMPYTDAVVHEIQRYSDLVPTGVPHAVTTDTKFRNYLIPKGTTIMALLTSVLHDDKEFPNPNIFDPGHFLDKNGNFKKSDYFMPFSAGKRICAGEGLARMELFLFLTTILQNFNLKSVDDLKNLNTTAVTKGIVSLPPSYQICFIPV

[13] = Thermodynamic solubility of the compound at pH 7.4 after 24 hrs; assay type: physicochemical; details: buffer, read-out: Therm_solubility
OATP1B3 [14] = molecular target: T1, OATP1B3; assay: Substrate activity at human OATP1B3 stably expressed in HEK293 cells assessed as ratio of total to passive cellular uptake at 1 to 3 uM incubated for 0.5 to 4 mins by LC/MS-MS analysis; assay type: ADME, cell-based; details: HEK293 cells stably expressing human OATP1B3, dose 1-3 µM, time 0.5-4 min
Summary of the method: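 Stably transfected HEK293 cells and wild-type parental cells, cultured to confluency in DMEM with 10% heat-inactivated FBS and 5 µg/mL blasticidin. Uptake at 1–3 µM in HBSS/20 mM HEPES pH 7.4, 37 °C, 0.5–4.0 min. Cells washed in ice-cold buffer, lysed in MeOH, quantified by LC-MS/MS and normalized to protein. Ratio is transfected/parental uptake; >2 denotes substrate.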

[15] = Ratio of drug uptake in Wistar-Hannover rat unbound liver to plasma concentration at 10 mg/kg, po after 6 hrs by LC/MS-MS analysis; assay type: ADME, organism-based; details: other tissue
Summary of the method: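 Male Wistar-Hannover rats (n = 2 or 3) dosed orally as a suspension in 0.5% methyl cellulose with 0.1% Tween 80. Total plasma and liver concentrations taken 6 h post-dose. Converted to unbound values using fraction unbound in plasma and liver from equilibrium dialysis. Kpu,u = ratio of mean free liver to free plasma concentration.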

Chain of Acetyl-CoA carboxylase 2 (O00763 whole entry): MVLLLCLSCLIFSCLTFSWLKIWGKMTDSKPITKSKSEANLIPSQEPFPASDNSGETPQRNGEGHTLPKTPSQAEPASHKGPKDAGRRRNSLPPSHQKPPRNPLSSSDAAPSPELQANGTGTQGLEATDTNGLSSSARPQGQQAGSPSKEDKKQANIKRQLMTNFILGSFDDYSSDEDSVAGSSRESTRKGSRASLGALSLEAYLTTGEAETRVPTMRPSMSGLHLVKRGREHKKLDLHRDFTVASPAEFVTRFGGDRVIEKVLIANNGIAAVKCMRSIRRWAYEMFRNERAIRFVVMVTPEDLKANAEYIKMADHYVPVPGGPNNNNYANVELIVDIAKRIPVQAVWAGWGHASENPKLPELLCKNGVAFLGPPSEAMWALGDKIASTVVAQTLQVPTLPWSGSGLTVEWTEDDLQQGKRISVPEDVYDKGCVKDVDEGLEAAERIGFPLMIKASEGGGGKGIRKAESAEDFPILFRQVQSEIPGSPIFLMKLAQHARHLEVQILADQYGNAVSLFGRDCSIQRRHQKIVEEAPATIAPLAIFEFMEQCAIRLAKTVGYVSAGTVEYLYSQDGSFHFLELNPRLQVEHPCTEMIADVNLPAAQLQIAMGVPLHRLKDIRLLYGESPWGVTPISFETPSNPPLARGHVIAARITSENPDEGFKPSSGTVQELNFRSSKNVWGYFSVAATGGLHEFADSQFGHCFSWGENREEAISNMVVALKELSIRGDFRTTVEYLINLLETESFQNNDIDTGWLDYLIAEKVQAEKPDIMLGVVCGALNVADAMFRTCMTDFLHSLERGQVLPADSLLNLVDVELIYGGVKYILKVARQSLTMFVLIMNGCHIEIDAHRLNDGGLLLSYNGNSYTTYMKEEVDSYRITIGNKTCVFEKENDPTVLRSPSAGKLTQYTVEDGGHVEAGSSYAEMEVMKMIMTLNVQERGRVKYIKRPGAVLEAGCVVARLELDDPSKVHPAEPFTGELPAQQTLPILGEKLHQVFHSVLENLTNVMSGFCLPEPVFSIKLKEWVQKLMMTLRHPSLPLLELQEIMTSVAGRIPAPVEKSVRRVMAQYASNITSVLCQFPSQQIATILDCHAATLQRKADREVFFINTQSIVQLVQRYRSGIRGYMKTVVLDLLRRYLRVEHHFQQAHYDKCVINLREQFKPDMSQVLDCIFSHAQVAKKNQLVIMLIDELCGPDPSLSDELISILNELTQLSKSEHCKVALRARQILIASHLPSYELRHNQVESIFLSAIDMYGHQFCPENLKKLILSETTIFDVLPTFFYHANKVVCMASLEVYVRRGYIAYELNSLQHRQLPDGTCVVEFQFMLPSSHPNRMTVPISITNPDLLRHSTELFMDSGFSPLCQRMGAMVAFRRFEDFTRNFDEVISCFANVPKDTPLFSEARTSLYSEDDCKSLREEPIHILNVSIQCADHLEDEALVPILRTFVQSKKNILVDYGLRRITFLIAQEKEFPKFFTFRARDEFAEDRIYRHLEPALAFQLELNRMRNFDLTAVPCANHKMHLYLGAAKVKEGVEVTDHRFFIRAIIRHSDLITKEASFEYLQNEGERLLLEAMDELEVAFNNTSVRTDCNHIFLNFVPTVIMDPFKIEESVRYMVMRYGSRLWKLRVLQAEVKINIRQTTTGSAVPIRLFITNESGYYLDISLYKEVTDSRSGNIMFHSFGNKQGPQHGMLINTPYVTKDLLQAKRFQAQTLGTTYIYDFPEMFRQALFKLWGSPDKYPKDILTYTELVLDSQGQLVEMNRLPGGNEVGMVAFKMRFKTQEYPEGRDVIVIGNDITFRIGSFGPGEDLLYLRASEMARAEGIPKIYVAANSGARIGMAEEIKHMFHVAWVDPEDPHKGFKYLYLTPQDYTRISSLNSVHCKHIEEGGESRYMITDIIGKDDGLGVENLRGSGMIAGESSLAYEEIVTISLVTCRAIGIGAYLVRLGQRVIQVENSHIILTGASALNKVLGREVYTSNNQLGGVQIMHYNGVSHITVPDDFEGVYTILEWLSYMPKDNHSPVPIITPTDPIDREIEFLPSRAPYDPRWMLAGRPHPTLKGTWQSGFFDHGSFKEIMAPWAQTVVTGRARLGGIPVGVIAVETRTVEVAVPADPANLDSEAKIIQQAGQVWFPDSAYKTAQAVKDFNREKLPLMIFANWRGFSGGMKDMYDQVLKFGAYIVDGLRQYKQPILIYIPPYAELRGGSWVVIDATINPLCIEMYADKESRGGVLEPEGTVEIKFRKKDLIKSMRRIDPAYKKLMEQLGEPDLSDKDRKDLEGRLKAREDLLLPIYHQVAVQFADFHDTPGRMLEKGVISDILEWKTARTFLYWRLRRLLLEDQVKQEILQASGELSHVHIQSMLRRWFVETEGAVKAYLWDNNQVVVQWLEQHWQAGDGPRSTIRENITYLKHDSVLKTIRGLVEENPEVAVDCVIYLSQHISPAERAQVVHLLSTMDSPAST

With `COc1cc(C(=O)N2CCC3(CC2)CC(=O)c2nn(C(C)(C)C)cc2O3)cc(-c2ccc(C(=O)O)cc2)n1` as the compound, how does the IC50 (Acetyl-CoA carboxylase 2) read?
Its IC50 is 13 nM.

And the Papp at 0.5 h, 2 µM [1]?
The Papp at 0.5 h, 2 µM was 2 ×10⁻⁶ cm/s.

What about the logD at 1 h [2] of the same compound?
Its logD at 1 h is 0.5.

What about the Vd [3] of the same compound?
Its Vd is 4.1 L/kg.

What about the half-life [4] of the same compound?
Its half-life is 3.5 h.

And the AUC(0-t) [5]?
Its AUC(0-t) is 299 ng·h/mL.

What about the uptake ratio at 5 min, 1 µM (OATP1B3 [6]) of the same compound?
Its uptake ratio at 5 min, 1 µM is 3.3.

And the clearance [7]?
Its clearance is 54.5 mL/min/kg.

And the hepatocyte CLint [8]?
Its hepatocyte CLint is under 3 µL/min/1e6 cells.

What about the fraction unbound (Rattus norvegicus) of the same compound?
Its fraction unbound is 0.17.

What about the IC50 (Acetyl-CoA carboxylase 1) of the same compound?
The IC50 was 22 nM.

What about the fraction unbound [9] of the same compound?
The fraction unbound was 0.07.

Which Activity [10] does the source give for `COc1cc(C(=O)N2CCC3(CC2)CC(=O)c2c(cnn2C(C)C)C3)cc(-c2ccc(C(=O)O)cc2)n1` [CLESACOSTAT] here?
Its Activity is “Non-Toxic”.

What about the IC50 (Acetyl-CoA carboxylase 2) of the same compound?
Its IC50 is 26 nM.

And the Papp at 0.5 h, 2 µM [1]?
The Papp at 0.5 h, 2 µM was 14 ×10⁻⁶ cm/s.

And the logD at 1 h [2]?
The logD at 1 h was 1.1.

And the Vd [3]?
Its Vd is 7.2 L/kg.

What about the fraction unbound [11] of the same compound?
The fraction unbound was 0.15.

What about the half-life [4] of the same compound?
Its half-life is 8.6 h.

And the AUC(0-t) [5]?
The AUC(0-t) was 965 ng·h/mL.

And the IC50 [12]?
Its IC50 is 11700 nM.

And the IC50 (Cytochrome P450 2C8)?
The IC50 was over 50000 nM.

What about the clearance [7] of the same compound?
The clearance was 16 mL/min/kg.

What about the solubility thermodynamic at 24 h [13] of the same compound?
Its solubility thermodynamic at 24 h is 234 µM (≈ 118 µg/mL).

And the hepatocyte CLint [8]?
The hepatocyte CLint was under 3 µL/min/1e6 cells.

And the fraction unbound (Rattus norvegicus)?
Its fraction unbound is 0.0392.

And the IC50 (Acetyl-CoA carboxylase 1)?
The IC50 was 33 nM.

What about the uptake ratio at up to 3 µM (OATP1B3 [14]) of the same compound?
The uptake ratio at up to 3 µM was 2.5.

And the fraction unbound [9]?
The fraction unbound was 0.066.

And the Ratio [15]?
Its Ratio is 132.

Source: ChEMBL document CHEMBL4665761, “Optimizing the Benefit/Risk of Acetyl-CoA Carboxylase Inhibitors through Liver Targeting” (J Med Chem, 2020)
